Autophagy mod = autophagy modulators in MEF cells, primary screen, imaging, high-content, MEF GFP-LC3; MEF GFP-LC3 puncta imaging; test concentration mostly 10 µM; calls only at 10 µM (by protocol); 0.98% of 190,000 active;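 active means percentage of spot-positive cells more than 3 SD above its plate mean, without a fluorescence outlier flag or 80% toxicity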
L929 necroptosis = inhibitors of zVAD-triggered necroptosis, primary screen, L929 cells; L929 zVAD necroptosis rescue, ATP luminescence, 24 h; with zVAD 60 µM; viability rescue, % at 10 µM; 0.38% of 220,000 active; AID 1377, 2008;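 active means activation, scaled between plate controls, above about 75%, limit read from the data; inactive means activation under that limit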
TNF necrop inh = inhibitors of TNF-alpha triggered necroptosis, primary screen, cell-based, Jurkat FADD-/-, single concentration. activation (protection from cell death), % at 10 µM. 0.068% of 220,000 active. Jurkat FADD-/- TNF necroptosis rescue, ATP luminescence, 24 h; 0 = TNF only, 100 = no-TNF cells;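 active means activation, meaning protection from cell death, of at least 50% relative to plate controls; inactive means activation below 50%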;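 further: necroptosis triggered by 40 ng/mL TNF-alpha added together with compound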
MDM2 E3 inh = MDM2-luciferase reporter signal enhancers, primary screen, MDM2 E3 ligase inhibitor project, cell-based, luminescence, 1536-well | cell-based MDM2 ubiquitination luciferase reporter, 2 h; 0 = plate control, 100 = twice control, blank-subtracted | signal enhancement, % at 5 µM | 0.11% of 210,000 active | AID 1230, 2008;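 active means signal enhancement of 30% or more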;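 further: luminescence tracks abundance of the self-degrading MDM2-luciferase fusion protein; higher signal means inhibition of MDM2 E3 ligase activity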
Target sequence (Q00987 whole entry, looked up, the tested form may be a part): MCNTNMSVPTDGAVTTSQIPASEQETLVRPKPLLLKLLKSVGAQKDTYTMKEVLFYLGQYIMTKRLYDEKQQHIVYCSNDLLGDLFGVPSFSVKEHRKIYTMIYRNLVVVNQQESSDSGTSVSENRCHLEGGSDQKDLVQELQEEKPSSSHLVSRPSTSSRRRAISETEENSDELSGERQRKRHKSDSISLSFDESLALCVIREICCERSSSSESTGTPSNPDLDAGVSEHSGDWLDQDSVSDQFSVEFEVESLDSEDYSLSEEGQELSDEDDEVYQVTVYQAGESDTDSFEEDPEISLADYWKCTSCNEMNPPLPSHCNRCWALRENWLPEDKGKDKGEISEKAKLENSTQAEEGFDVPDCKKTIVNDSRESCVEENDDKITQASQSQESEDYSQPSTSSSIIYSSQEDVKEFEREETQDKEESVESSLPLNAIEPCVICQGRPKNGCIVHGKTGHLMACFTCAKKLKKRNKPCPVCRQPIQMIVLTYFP
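Test system: stable mammalian line carrying autodegrading MDM2–luciferase fusion reporter; quantity: 2000 cells in each well; times: 4 h cell settling then 2 h compound exposure, 37 °C; detection: luminescence with SteadyLite reagent, 15 min at room temperature; evaluation: percent signal gain over controls, blank-subtracted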
Dynein cargo inh = inhibitors of GR-EGFP nuclear translocation, primary screen, dynein cargo transport inhibitor project, imaging, high-content, 3617.4 mouse cells | 0.47% of 220,000 active | test concentration mostly 20 µM; stimulated with dexamethasone, 1 µM; stronger effect = lower value | z-score, hits read low;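 active means plate z-score of nuclear minus cytoplasmic receptor signal below a set negative limit, without overly bright fluorescence or cell loss, cut at about -3.5 in these data, passing the limit was not always enough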;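 further: z-score of nuclear minus cytoplasmic ring GR-EGFP intensity difference per well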
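Also added – dexamethasone, 1.0 µM final · Buffer or medium – tet-free, stripped-serum medium · Schedule – induction 48 h, compound 1 h, agonist 30 min · Detection – formaldehyde fixation, Hoechst nuclear stain, 10x automated fluorescence imaging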
Of the large screens only hits and unclear results are named; the others gave an inactive call. Rows were chosen to be rich in hits. Some 1.8% of all compounds tested hit in one or more screens of this group.

Cc1cnc(NC(=O)CCCc2nc3ccccc3s2)s1	Autophagy mod active
CN(c1ccccc1)S(=O)(=O)c1cccc(C(=O)OCC(=O)NCCCN2CCCC2=O)c1	none
COc1cc2c3nnc(-c4ccc(F)cc4)c-3cn(Cc3cccc(C)c3)c2cc1OC	none
O=C(CC1(O)C(=O)N(Cc2cccc3ccccc23)c2ccccc21)c1cccnc1 (stereo unspecified)	Autophagy mod active
CCOc1cc(/C=C/C(=O)c2ccc(C)cc2)ccc1OCC(=O)N(C)C	none
Cc1nc(NC(=O)/C=C/c2ccccc2)n[nH]1	MDM2 E3 inh 39
O=[N+]([O-])c1cc2c(cc1/C=N/Nc1nc(Nc3ccccc3)nc(N3CCCCC3)n1)OCO2	Autophagy mod active
CCOc1cccc2cc(C(C)=O)oc12	none
COc1ccc(NC(=O)CN(C)C(=O)c2oc3ccccc3c2C)cc1	none
COc1ccc(S(=O)(=O)Nc2cc3c(C(C)=O)c(C)oc3c3ccccc23)cc1	Autophagy mod active
O=C(N/N=C/C(Br)=C\c1ccccc1)c1n[nH]c2c1CCC2	Autophagy mod active
N#CCC(=O)Nc1ccc(C(F)(F)F)cc1N1CCOCC1	none
c1ccc(CNc2ncnc3c2oc2ccccc23)nc1	none
COc1ccccc1NCC(=O)NNC(C)C(=O)Nc1cccc(Cl)c1 (stereo unspecified)	Autophagy mod active
O=c1c2c3c(sc2nc2n1CCC2)CCC3	none
O=[N+]([O-])c1ccc(Nc2ccccc2F)nc1	TNF necrop inh 72.9
COC(C(=O)Nc1ccc(S(=O)(=O)N2CCCCC2)cc1)c1ccccc1 (stereo unspecified)	TNF necrop inh 60
O=C(Nc1cccc2cccnc12)c1ccc(Br)o1	L929 necroptosis 76
Cc1cc(NC(=O)c2ccc3c(c2)C(=O)N(C)C3=O)no1	none
COc1ccccc1N1CCc2c(C)nc3c(OC)cccc3c21	none (no result: Dynein cargo inh)
O=C(NC(=S)NCCC1=CCCCC1)c1cccnc1	none
CSc1nnc(C)c(/C=C/Nc2ccc(F)cc2F)n1	none
Cn1nc(C(F)(F)F)cc1-c1ccc(S(N)(=O)=O)s1	none (no result: Autophagy mod)
CC(C)c1nc2sc3c(NCc4ccccc4)ncnc3c2c2c1COC(C)(C)C2	Autophagy mod active
COc1cc2c3nnc(-c4ccc(F)cc4)c-3cn(Cc3cccc(F)c3)c2cc1OC	Autophagy mod active
COc1ccc2c(c1)c(CC(=O)OCC(=O)O)c(C)n2C(=O)c1ccc(Cl)cc1	Autophagy mod active
COc1ccccc1-n1cnnc1SCC(=O)c1c[nH]c2ccccc12	none
CN(C)CCCN1C(=O)c2cccc3c(Br)ccc(c23)C1=O	none
CN1CCN(CC(=O)n2c3c(c4ccccc42)CCCC3)CC1	Autophagy mod active
COc1ccc(N=c2oc3c(OC)cccc3cc2C(=O)NCc2ccco2)c(OC)c1	Autophagy mod active
CN1C(=O)C(O)(CC(=O)c2cccnc2)c2ccccc21 (stereo unspecified)	none (no result: MDM2 E3 inh)
CCN(CC)CCNC(=O)CSc1c2c(nc3cc(Cl)ccc13)CCCC2	Dynein cargo inh -3.9
COc1cccc(/C=N/NC(=O)c2[nH]c(C)c(C(=O)N/N=C/c3cccc(OC)c3)c2C)c1	MDM2 E3 inh 36
O=C(Nc1cccc2ccccc12)c1ccc(Br)o1	none
O=C(CSc1ncn(-c2ccccc2)n1)Nc1nncs1	none
CCOc1cccc(C(=O)Nc2cccc(-c3nnc(-c4ccc(C)cc4)o3)c2)c1	Autophagy mod active
OC(COc1ccc(CNCCc2ccc(C(F)(F)F)cc2)cc1)CN1CCCCC1 (stereo unspecified)	Autophagy mod active
O=C(c1ccc(S(=O)(=O)N2CCCCC2)cc1)N1CCN(CCN2C(=O)c3cccc4cccc(c34)C2=O)CC1	none
Oc1ccc(Nc2nc3ccccc3nc2Nc2ccc(O)cc2)cc1	Autophagy mod active
CCCN1C(=O)/C(=C\C=C2\N(CC)c3ccccc3C2(C)C)SC1=S	Autophagy mod active
CC1(C)CC(=O)C2=C(C1)N=c1s/c(=C/c3ccc(F)c(F)c3)c(=O)n1C2c1ccc(F)cc1 (stereo unspecified)	Autophagy mod active
COC(C(=O)Nc1ccc(F)cc1)c1ccccc1 (stereo unspecified)	TNF necrop inh 98 (no result: L929 necroptosis, MDM2 E3 inh)
CC(C)(C)n1nc2c(c1NC(=O)c1ccccc1F)CS(=O)C2 (stereo unspecified)	Autophagy mod active
C#CCN1C(=O)S/C(=C/C=C/c2ccc(N(C)C)cc2)C1=O	Autophagy mod active
CC(=O)c1sc(N/N=C2\CC3CC2C(C)C3(C)C)nc1C (stereo unspecified)	none
Cc1nn(CC#N)c(=O)n1-c1ccc(Cl)cc1	Autophagy mod active
CC1=CC(C)(C)N(S(=O)(=O)c2ccc(F)cc2)c2ccccc21	none
O=S(=O)(c1ccc(NC(=S)NCc2ccncc2)cc1)N1CCCCC1	none (no result: Autophagy mod)
COc1cccc(Cn2c(-c3nonc3N)nc3ccccc32)c1	none
Cc1ccc(OCc2nnc(SCC(=O)c3ccccc3)n2Cc2ccco2)cc1	none
CC1(C)Oc2ccc(C(=O)NC3CCCC3)cc2N(CC(=O)N2CCOCC2)C1=O	Autophagy mod active
COc1cccc(/C(O)=C/c2nc3ccc(C(=O)NCCc4cccc(C)c4)cc3[nH]c2=O)c1	Autophagy mod active
O=C(Cn1nc(-c2ccc3c(c2)OCCO3)ccc1=O)Nc1cccc(NC(=O)c2ccccn2)c1	none
Cc1nc(CSc2nsc(/C=C/N(C)C)c2C#N)cs1	MDM2 E3 inh 31
CCc1cc2c(N=Nc3c(O)[nH]c4ccccc34)ncnc2s1	Autophagy mod active
S=C(Nc1ccc2[nH]ccc2c1)NC1CCCCC1	none (no result: Autophagy mod)
O=C1C(Cl)=C(NCCCO)C(=O)c2ccccc21	none
O=C(Nc1nc(-c2ccccn2)cs1)c1ccco1	none
